The text below walks through data of publication PMC4293084 (Nature communications, 2015).

The test system of one experiment is EI^WT. Put plainly: Enzyme kinetic assay. To be noted: 37°C. In kind it is biochemical, E. coli. The method in brief:
(§1)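 Wild-type E. coli Enzyme I or its H189Q or H189A active-site mutant, expressed and purified. PEP hydrolysis to inorganic phosphate and pyruvate was followed spectrophotometrically at 37°C with a coupled phosphate-detection kit. Enzymatic velocities at varying PEP were fit to the Michaelis-Menten equation to give Km. For display, velocities were normalised to each fit's maximum velocity.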

Another experiment deals with EI^Q (H189Q). Briefly: Enzyme kinetic assay. In kind it is biochemical, E. coli. Particulars: 37°C. The method in brief: as §1
The next experiment deals with EI^A (H189A). Put plainly: Enzyme kinetic assay. In kind it is biochemical, E. coli. To be noted: 37°C. The method in brief: as §1
For the next experiment, the system named is isolated EIC. Particulars: cited from earlier work.

The Km is the concentration of substrate that gives half-maximal velocity. On to `C=C(OP(=O)(O)O)C(=O)O` [PEP, phosphoenolpyruvate], for which the Km in the experiment on EI^WT was roughly 330 µM; with EI^Q (H189Q), roughly 130 µM; in the experiment on EI^A (H189A), less than 50 µM; in the experiment on isolated EIC, roughly 370 µM.
